Experimental data from different studies.
Protocols differ between the studies behind these lines.

| Structure (SMILES) | assay | system | setting | endpoint | value |
| --- | --- | --- | --- | --- | --- |
| C[C@@H](C(=O)N1Cc2c(-c3ccc(C(=O)N4CCCc5ccccc54)cc3)cnn2C[C@@H]1C)c1ccccc1 | HPLC |  | pH 7.4 | chromatographic logD | 4.8 |
| OC[C@H]1O[C@@H](c2ccc(Cl)c(Cc3ccc(O[C@H]4CCOC4)cc3)c2)[C@H](O)[C@@H](O)[C@@H]1O |  | human, urine | oral, 25 mg, single dose | renal clearance | 21.1 mL/min |
| COc1ccc2nc(-c3ccccn3)c(N(C)c3ccc(F)cc3)n2c1 | metabolic stability | rat, hepatocytes |  | hepatocyte CLint | > 300 µL/min/10⁶ cells |
| CCOC(=O)C1=C(C)N/C(=C/c2cc(C)n(Cc3ccc(C(F)(F)F)cc3)c2C)C1=O | HPLC |  | pH 7.4 | chromatographic logD | 3.5 |
| CCNCCCNC/C=C\CNCCCNCC |  | human, plasma | intravenous, 100 mg, patients, infusion | clearance | 5510 mL/min |
| Cc1ccc(C(=O)N(CCCN)[C@@H](c2oc3cc(Cl)ccc3c(=O)c2Cc2ccccc2)C(C)C)cc1 |  | human, plasma | intravenous, 6 mg/m², single dose, patients, infusion | clearance | 23.6 mL/min |
| CCOC(=O)C1=C(C)N/C(=C/c2cc(C)n(-c3ccc(N4CCOCC4)cc3)c2C)C1=O | HPLC |  | pH 7.4 | chromatographic logD | 2.8 |
| Cc1c(C(=O)NN2CCCCC2)nc(-c2ccc(Cl)cc2Cl)n1-c1ccc(OCc2ccccc2)cc1 | shake flask | aqueous buffer | pH 7.4 | logD | > 5.3 |
| COc1ccn2c(Nc3ccccc3F)c(-c3ccncn3)nc2c1 | metabolic stability | rat, hepatocytes |  | hepatocyte CLint | 170 µL/min/10⁶ cells |
| c1cnc2ccc(Nc3nc(NC4CC4)c4nc[nH]c4n3)cc2c1 |  | human, plasma | oral, 200 mg/m², patients | CL/F | 80.9 L/h |
| COc1cccc(-c2nc3ccccn3c2Nc2ccc(F)cc2)n1 | metabolic stability | rat, hepatocytes |  | hepatocyte CLint | > 300 µL/min/10⁶ cells |
| CS(=O)(=O)CCC#N |  | human, plasma | oral, 300 mg, single dose, fasted | CL/F | 0.217 mL/min/kg |
| CN(c1ccc(F)cc1)c1c(-c2ccc(F)cn2)nc2ccccn12 | metabolic stability | rat, hepatocytes |  | hepatocyte CLint | > 300 µL/min/10⁶ cells |
| CC(C)CN(C[C@@H](O)[C@H](Cc1ccccc1)NC(=O)O[C@H]1CO[C@H]2OCC[C@H]21)S(=O)(=O)c1ccc(N)cc1 | shake flask | PBS | pH 3 | logD | 2.98 |
| Fc1ccc(Nc2c(-c3ncccc3F)nc3ccccn23)cc1 | metabolic stability | rat, hepatocytes |  | hepatocyte CLint | 100 µL/min/10⁶ cells |
| COc1cc(C(=O)NC2CCN(C)CC2)c(F)cc1Nc1ncc(C(F)(F)F)c(Oc2cccc3c2C(=O)N(C)C3)n1 |  | human, plasma | oral, 300 mg, multiple doses, once daily, patients | CL/F | 6.42 L/h |
| COc1cccnc1-c1nc2ccccn2c1N(C)c1ccc(F)cc1 | metabolic stability | rat, hepatocytes |  | hepatocyte CLint | > 300 µL/min/10⁶ cells |
| C[C@H](C(=O)N[C@@H]1COc2ccccc2[C@H]1S(C)(=O)=O)c1ccc(F)cc1 | metabolic stability | rat, liver microsomes | 1 µM | microsomal CLint | 55 µL/min/mg |
